Assay results reported in ChEMBL document CHEMBL1124387, “Cardiotonic agents. 9. Synthesis and biological evaluation of a series of (E)-4,5-dihydro-6-[2-[4-(1H-imidazol-1-yl)phenyl]ethenyl]-3 (2H)-pyridazinones: a novel class of compounds with positive inotropic, antithrombotic, and vasodilatory activities for the treatment of congestive heart failure” (J Med Chem, 1989).
Values joined by “and” are separate entries in the source; they are usually repeats but may differ in a detail not shown here. Equal entries are not always repeated.

Tests used:
[1] = organism: Homo sapiens; assay: In vitro inhibition of ADP stimulated platelet aggregation in human thrombocyte enriched plasma; format: functional
Summary of the method: (§1)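 Human platelet-rich plasma from aspirin/NSAID-free donors, adjusted to 250 000 platelets/μL with platelet-poor plasma. Drug in DMSO/saline (1% DMSO final) was added before ADP or collagen, with doses set by titration. Read-out was aggregation extent (ADP, curve height) or rate (collagen, major slope) as % of saline control.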

[2] = system: Canis familiaris; assay: Hemodynamic activity in anesthetized dog as percent change from baseline (2271 mmHg/s) in left ventricular myocardial activity at 3.1 mg/kg administered intravenously; format: functional, Canis lupus familiaris, Heart left ventricle; conditions: route intravenous
Summary of the method: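 Anaesthetised dogs were given one compound each, in ascending half-log iv doses 10 min apart, typically four to six doses. Each dose was dissolved in 0.9% saline or dilute HCl (0.1 or 1.0 N), made up with saline, and given as 0.1 mL/kg over 1 min after a 30-min control period. The readout was LV dP/dt_max from a differentiator amplifier, reported as maximum % change from control average ± SEM.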

[3] = system: Canis familiaris; assay: Hemodynamic activity in anesthetized dog as percent change from baseline (2271 mmHg/s) in left ventricular myocardial activity at 1 mg/kg administered intravenously; format: functional, Canis lupus familiaris, Heart left ventricle; conditions: route intravenous
[4] = organism: Homo sapiens; assay: In vitro inhibition of collagen stimulated platelet aggregation in human whole blood; format: functional
Summary of the method: (§2)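 Human whole blood from aspirin/NSAID-free fasted donors, read by impedance aggregometry 5 min after adding ADP or collagen. Aggregation expressed as % of control (2-6 replicates), plotted against log drug concentration; IC50 obtained by extrapolation.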

[5] = system: Canis familiaris; assay: Hemodynamic activity in anesthetized dog as percent change from baseline (2271 mmHg/s) in left ventricular myocardial activity at 0.1 mg/kg administered intravenously; format: functional, Canis lupus familiaris, Heart left ventricle; conditions: route intravenous
[6] = system: Canis familiaris; assay: Hemodynamic activity in anesthetized dog as percent change from baseline (2271 mmHg/s) in left ventricular myocardial activity at 0.3 mg/kg administered intravenously; format: functional, Canis lupus familiaris, Heart left ventricle; conditions: route intravenous
[7] = organism: Homo sapiens; assay: In vitro inhibition of collagen stimulated platelet aggregation in human thrombocyte enriched plasma; format: functional; summary of the method: as §1
[8] = organism: Homo sapiens; assay: In vitro inhibition of ADP stimulated platelet aggregation in human whole blood; format: functional; summary of the method: as §2
[9] = system: Canis familiaris; assay: Hemodynamic activity in anesthetized dog as percent change in left ventricular myocardial activity from baseline (2271 mmHg/s) at 0.03 mg/kg administered intravenously; format: functional, Canis lupus familiaris, Heart left ventricle; conditions: route intravenous
Summary of the method: (§3)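 Acutely instrumented anesthetized dogs (n = 6), 30-min control period. Compound in 0.9% saline, or dilute HCl diluted with saline, at 0.1 mL/kg iv over 1 min. At least four ascending half-log doses, 10 min apart, one compound per animal. Recorded: LV dP/dtmax, heart rate, aortic pressure and forelimb resistance. Values are maximum response from control average ± SEM.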

[10] = Partition coefficient (logP); format: physicochemical; conditions: octanol/water
[11] = system: Canis familiaris; assay: Hemodynamic activity in anesthetized dog as percent change in left ventricular myocardial activity from baseline (2271 mmHg/s) at 0.01 mg/kg administered intravenously; format: functional, Canis lupus familiaris, Heart left ventricle; conditions: route intravenous; summary of the method: as §3
[12] = system: Canis familiaris; assay: Hemodynamic activity in anesthetized dog as percent change in left ventricular myocardial activity from baseline (2271 mmHg/s) at 0.001 mg/kg administered intravenously; format: functional, Canis lupus familiaris, Heart left ventricle; conditions: route intravenous; summary of the method: as §3
[13] = system: Canis familiaris; assay: Hemodynamic activity in anesthetized dog as percent change in left ventricular myocardial activity from baseline (2271 mmHg/s) at 0.003 mg/kg administered intravenously; format: functional, Canis lupus familiaris, Heart left ventricle; conditions: route intravenous; summary of the method: as §3
[14] = organism: Canis familiaris; assay: 50% increase in myocardial contractility (dP/dT max) in dogs; format: functional, Canis lupus familiaris, Myocardium; summary of the method: as §3
[15] = molecular target: T1, Phosphodiesterase 3 (Homo sapiens, UniProt Q14432+Q13370); assay: Inhibition of Phosphodiesterase 3 from human platelets at 1E-7-1E-4M or 1.0E-6 to 1E-3 M
Summary of the method: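 Fraction III cAMP-PDE from guinea pig heart or human platelets. Substrate [3H]cyclic AMP 1.0 μM at 30°C, with hydrolysis held to ≤10-20% and kept linear over 30 min.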

[16] = Inhibition of phosphodiesterase 3 from guinea pig cardiac tissue at 1E-7-1E-4M or 1.0E-6 to 1E-3 M; set-up: species or system Cavia porcellus
Summary of the method: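 Fraction III cAMP-PDE from guinea pig heart or human platelets. Substrate [3H]cyclic AMP 1.0 μM at 30°C, with hydrolysis held to ≤10-20% and kept linear over 30 min. Compounds in DMSO, 2.5% final.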

[17] = organism: Canis familiaris; assay: Ratio of positive inotropic activity to peripheral Vasodilator activity in dogs; format: functional, Canis lupus familiaris
Summary of the method: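 Inotropic ED20 is the iv bolus dose giving a 20% rise in dP/dtmax in anesthetized dogs. Vasodilator ED20 is the bolus dose into the brachial cannula of a constant-flow perfused forelimb (pentobarbital 30 mg/kg iv then 3.0 mg/kg/h, heparinized) giving a 20% fall in perfusion pressure. Each ED20 was taken from its dose-response curve; the ratio is PI/PV.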

[18] = molecular target: T1, Phosphodiesterase 3; assay: Inhibition of phosphodiesterase 3 from human platelets at 1E-7-1E-4M or 1.0E-6 to 1E-3 M
[19] = system: Canis familiaris; assay: (§4) Percentage increase in left ventricular contractility in anesthetized dog; format: functional, Canis lupus familiaris, Heart left ventricle
[20] = organism: Canis familiaris; assay: Weight of thrombus; format: functional, Canis lupus familiaris
Summary of the method: (§5)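 Pentobarbital-anesthetized (32 mg/kg iv), ventilated dogs, allowed 30 min to stabilize. Continuous infusion of compound (1.0, 3.0 or 10.0 μg/kg/min) or saline began 15 min before 50 μA current was applied to an intraluminal electrode in the circumflex coronary artery. After 60 min of stimulation the animals were euthanized and the thrombus dissected and weighed. One treatment per animal.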

[21] = system: Canis familiaris; assay: Decrease in thrombus weight in anesthetized dog coronary artery; format: functional, Canis lupus familiaris; summary of the method: as §5
[22] = system: Canis familiaris; assay: as §4; format: functional, Canis lupus familiaris, Heart left ventricle; remark: listed apart in the source

| SMILES | IC50 [1] | IC50 [4] | Change [5] | IC50 [7] | IC50 [8] | logP [10] | Dose [14] | also measured |
| --- | --- | --- | --- | --- | --- | --- | --- | --- |
| Nc1cc(-c2ccncc2)c[nH]c1=O [INAMRINONE] | 250 µM | 500 µM | 9% | 15 µM | 50 µM |  |  | Change [2]: 165%; Change [3]: 85%; Change [6]: 32% |
| CC1CC(O)=NN=C1c1ccc(-n2ccnc2)cc1 (configuration not stated) [CI-930] | 4 µM | 45 µM | 149% | 0.01 µM | 0.4 µM | 1.29 |  | Change [9]: 124%; Change [11]: 51%; Change [12]: 11%; Change [13]: 25% |
| CC1CC(=O)NN=C1/C=C/c1ccc(-n2cnc3c2CCCC3)cc1 (configuration not stated) | 6 µM |  |  | 0.6 µM |  | 3.1 | 0.05 mg/kg | IC50 [15]: 0.018 µM; IC50 [16]: 0.1 µM |
| Cc1ncn(-c2ccc(/C=C/C3=NNC(=O)CC3C)cc2)c1C (configuration not stated) | 30 µM |  |  | 1.5 µM |  |  | 0.05 mg/kg |  |
| Cc1cc(O)nnc1/C=C/c1ccc(-n2ccnc2)cc1 |  |  |  |  |  |  | 0.2 mg/kg |  |
| CC(=O)Nc1ccc(/C=C/C2=NNC(=O)CC2C)cc1 (configuration not stated) |  |  |  |  |  | 1.27 | 0.02 mg/kg | IC50 [15]: 0.87 µM; IC50 [16]: 2.8 µM |
| CSc1ccc(C(=O)c2[nH]c(=O)[nH]c2C)cc1 [ENOXIMONE] | 120 µM |  | 19% | 15 µM |  |  |  | Ratio [17]: 0.58; Change [9]: 7%; Change [11]: 5%; Change [3]: 83%; Change [6]: 47% |
| CC1CC(=O)NN=C1c1ccc(-n2cnc3c2CCCC3)cc1 (configuration not stated) [TETRAHYDROBENXIMIDAZOLE] | 4 µM | 0.75 µM |  | 0.015 µM | 0.5 µM | 2.52 |  | IC50 [18]: 0.11 µM; IC50 [16]: 0.15 µM |
| O=C1CCC(CCc2ccc(-n3ccnc3)cc2)=NN1 |  |  |  |  |  |  | 1 mg/kg |  |
| CCc1[nH]c(=O)[nH]c1C(=O)c1ccncc1 [PIROXIMONE] | 60 µM |  | 41% | 15 µM |  |  |  | Change [9]: 16%; Change [11]: 8%; Change [3]: 144%; Change [6]: 93% |
| Cc1[nH]c(=O)c(C#N)cc1-c1ccncc1 [MILRINONE] | 10 µM | 0.35 µM | 113% | 0.1 µM | 9 µM |  |  | Change [9]: 78%; Change [11]: 31%; Change [3]: 149%; Change [6]: 143% |
| CC1CC(=O)NN=C1/C=C/c1ccc(-n2cnc3ccccc32)cc1 (configuration not stated) |  |  |  |  |  |  | 0.09 mg/kg |  |
| O=C1CCC(/C=C/c2ccc(-n3cnc4c3CCCC4)cc2)=NN1 | 5 µM | 1 µM |  | 0.45 µM | 1.7 µM | 2.47 | 0.1 mg/kg |  |
| O=C1CCC(c2ccc(-n3ccnc3)cc2)=NN1 [IMAZODAN] | 20 µM | 17 µM | 74% | 3 µM | 8 µM | 0.96 |  | Change [9]: 37%; Change [11]: 10%; Change [3]: 147%; Change [6]: 127% |
| CC(Cl)C(=O)Nc1ccc(C2=NNC(=O)CC2C)cc1 (configuration not stated) [AMIPIZONE] | 0.35 µM | 0.4 µM |  | 0.15 µM | 0.01 µM | 1.4 |  | Increase [19]: 10% and 23%; Thrombus weight [20]: 8.3 mg and 4.8 mg and 4.1 mg; Inhibition [21]: 54% and 73% and 77%; Increase [22]: 3% |
| O=C1CCC(/C=C/c2ccc(-n3ccnc3)cc2)=NN1 | 6 µM |  |  | 0.2 µM |  | 1.21 | 0.02 mg/kg | IC50 [18]: 0.4 µM; IC50 [16]: 1.1 µM |
| CCC(=O)Nc1ccc(/C=C/C2=NNC(=O)CC2C)cc1 (configuration not stated) |  |  |  |  |  |  | 0.2 mg/kg |  |
| CC1CC(=O)NN=C1/C=C/c1ccc(N)cc1 (configuration not stated) |  |  |  |  |  |  | 1 mg/kg |  |
| CC1CC(=O)N(C)N=C1/C=C/c1ccc(-n2ccnc2)cc1 (configuration not stated) |  |  |  |  |  |  | 1 mg/kg |  |
| CC(=O)Nc1ccc(/C=C/C2=NNC(=O)C(C)(C)C2)cc1 | 4 µM |  |  | 0.25 µM |  |  | 1 mg/kg |  |
